Measured values gathered from unrelated publications.
pIC50: −log10 of the molar value.
Target: Cytochrome P450 2C19 (CYP2C19, Homo sapiens, UniProt P33261)
Read-out: enzyme activity
Action: inhibitor

N=C(N)NCc1ccc(NC(=O)C23CCC(C(=O)Nc4ccc(C5=CCN(C(=N)N)CC5)cc4)(CC2)CC3)cc1  inhibition (liver microsomes; 10 µM): 28.6%
O=C(Nc1c2c(cc3c1CCC3)CCC2)NS(=O)(=O)/C=C/c1nccs1  inhibition (human, liver microsomes; 2 µM, pH 7.4): 8.8%
COc1ccc(Oc2ccc(CN(Cc3ccccc3)Cc3cnc4nc(N)nc(N)c4n3)cc2)cc1  inhibition (luciferase; 10 µM): 102%
CCc1cc(/C(C)=N/OCc2ccc(C3CCCCC3)c(C(F)(F)F)c2)ccc1CN1CC(C(=O)O)C1  inhibition (human, liver microsomes; 100 µM, 20 min): 9.4%
C[C@@H](c1ccc2nccn2c1)n1nnc2ncc(-c3cnn(C)c3)nc21  pIC50 (human, liver microsomes; pH 7.4): 4.00
Nc1nc(N)c2nc(CNc3ccc(C(=O)N4CCC(C(=O)O)CC4)cc3)cnc2n1  inhibition (luciferase; 10 µM): -18.1%
C=CC(=O)Nc1cc(Nc2nccc(Nc3cc(Cl)c(F)cc3C(C)(C)O)n2)c(OC)cc1N1CC[C@@H](N(C)C)C1  inhibition (human, liver microsomes; 10 µM): < 20%
N=C(N)N1CC=C(c2coc(C(=O)Nc3ccc(C4=CCN(C(=N)N)CC4)c(F)c3)c2)CC1  inhibition (liver microsomes; 10 µM): 2.2%
CCN(Cc1cnc2nc(N)nc(N)c2n1)c1ccc(C(=O)N2CCC(C(=O)OC)CC2)cc1  inhibition (luciferase; 10 µM): -11.1%
